Reference: ChEMBL document CHEMBL4387724, “2-Pyridineformamide N(4)-ring incorporated thiosemicarbazones inhibit MCF-7 cells by inhibiting JNK pathway” (Bioorg Med Chem Lett, 2019)
Calls of active or inactive are those of the source. The rule behind the calls is not given here.

Columns and labels:
MCF7 [1] = experiment: Induction of apoptosis in human MCF7 cells assessed as downregulation of c-Jun protein expression 100 nM to 3 uM incubated for 48 hrs by immunoblot method; type: functional, cell-based
In short: (§1)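 MCF7 cells seeded at 1.25×10^5 per well in six-well plates and treated at 100 nM–3 μM for 48 h per legend (72 h per methods note). Lysed in 2X SDS buffer and sonicated; protein quantified by BCA. 20–25 µg run on 12% SDS gels and transferred to PVDF. Blocked in 5% BSA/TBST, primary antibodies overnight, secondary 1 h, ECL detection, β-actin as loading control.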

HeLa [2] = experiment: Cytotoxicity against human HeLa cells assessed as reduction in cell growth at 1 uM incubated for 72 hrs by MTT assay relative to control; type: functional; conditions: read-out: GI
In short: (§2)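 Cells grown in DMEM with 10% FBS and penicillin-streptomycin at 37 °C, 5% CO2, seeded at 3000 cells/well and attached overnight. Screening series given at 1, 3, 10, 100 μM; follow-up agent at 100 nM–3 μM; both 72 h, with 0.1% DMSO vehicle. MTT (5 mg/mL stock) added for 3 h at 37 °C, formazan dissolved in DMSO, absorbance read at 570 nm. Viability expressed as % of DMSO-treated wells from replicates.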

MCF7 [3] = experiment: Induction of apoptosis in human MCF7 cells assessed as effect on pro-caspase-3 expression at 100 nM to 3 uM incubated for 48 hrs by immunoblot method; type: functional, cell-based; in short: as §1
MCF7 [4] = experiment: Induction of apoptosis in human MCF7 cells assessed as downregulation of JNK1 protein expression at 100 nM to 3 uM incubated for 48 hrs by immunoblot method; type: functional, cell-based; in short: as §1
MCF7 [5] = experiment: Cytotoxicity against human MCF7 cells assessed as reduction in cell growth incubated for 72 hrs by MTT assay; type: functional, cell-based; conditions: MCF7, 72 h; in short: as §2
MCF7 [6] = experiment: Antiproliferative activity against human MCF7 cells assessed as inhibition of colony formation at 100 nM to 3 uM incubated for 21 days with every 72 hrs media was change treatment by crystal violet staining based assay; type: functional, cell-based
In short: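 MCF7 cells seeded at 500 cells/well (legend: 1200/well) in six-well plates, left to adhere overnight, then dosed at 100 nM–3 μM. Medium and compound renewed every 72 h over 21 days. Colonies washed with PBS, fixed in 3.7% formaldehyde 20 min, stained with 0.4% crystal violet, rinsed in PBS, then counted.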

HeLa [7] = experiment: Cytotoxicity against human HeLa cells assessed as reduction in cell growth at 100 uM incubated for 72 hrs by MTT assay relative to control; type: functional; conditions: read-out: GI; in short: as §2
MCF7 [8] = experiment: Cytotoxicity against human MCF7 cells assessed as reduction in cell growth at 100 uM incubated for 72 hrs by MTT assay relative to control; type: functional; conditions: MCF7, 72 h, read-out: GI; in short: as §2
A-431 [9] = experiment: Cytotoxicity against human A431 cells assessed as reduction in cell growth at 100 uM incubated for 72 hrs by MTT assay relative to control; type: functional; conditions: A-431, 72 h, read-out: GI; in short: as §2
MCF7 [10] = experiment: Induction of apoptosis in human MCF7 cells assessed as effect on PARP1 protein expression at 100 nM to 3 uM incubated for 48 hrs by immunoblot method; type: functional, cell-based; in short: as §1
MCF7 [11] = experiment: Cytotoxicity against human MCF7 cells assessed as reduction in cell growth at 100 nM to 3 uM incubated for 72 hrs by MTT assay; type: functional, cell-based; in short: as §2
HeLa [12] = experiment: Cytotoxicity against human HeLa cells assessed as reduction in cell growth incubated for 72 hrs by MTT assay; type: functional, cell-based; in short: as §2
MCF7 [13] = experiment: Cytotoxicity against human MCF7 cells assessed as reduction in cell growth at 1 uM incubated for 72 hrs by MTT assay relative to control; type: functional; conditions: MCF7, 72 h, read-out: GI; in short: as §2
A-375 [14] = experiment: Cytotoxicity against human A375 cells assessed as reduction in cell growth incubated for 72 hrs by MTT assay; type: functional, cell-based; conditions: A-375, 72 h; in short: as §2
A-431 [15] = experiment: Cytotoxicity against human A431 cells assessed as reduction in cell growth at 1 uM incubated for 72 hrs by MTT assay relative to control; type: functional; conditions: A-431, 72 h, read-out: GI; in short: as §2
HeLa [16] = experiment: Cytotoxicity against human HeLa cells assessed as reduction in cell growth at 30 uM incubated for 72 hrs by MTT assay relative to control; type: functional; conditions: read-out: GI
HeLa [17] = experiment: Cytotoxicity against human HeLa cells assessed as reduction in cell growth at 10 uM incubated for 72 hrs by MTT assay relative to control; type: functional; conditions: read-out: GI; in short: as §2
A-375 [18] = experiment: Cytotoxicity against human A375 cells assessed as reduction in cell growth at 100 uM incubated for 72 hrs by MTT assay relative to control; type: functional; conditions: A-375, 72 h, read-out: GI; in short: as §2
HeLa [19] = experiment: Cytotoxicity against human HeLa cells assessed as reduction in cell growth at 3 uM incubated for 72 hrs by MTT assay relative to control; type: functional; conditions: read-out: GI; in short: as §2
MCF7 [20] = experiment: Cytotoxicity against human MCF7 cells assessed as reduction in cell growth at 30 uM incubated for 72 hrs by MTT assay relative to control; type: functional; conditions: MCF7, 72 h, read-out: GI
MCF7 [21] = experiment: Induction of apoptosis in human MCF7 cells assessed as increase in Bax protein expression at 100 nM to 3 uM incubated for 48 hrs by immunoblot method; type: functional, cell-based; in short: as §1
A-375 [22] = experiment: Cytotoxicity against human A375 cells assessed as reduction in cell growth at 30 uM incubated for 72 hrs by MTT assay relative to control; type: functional; conditions: A-375, 72 h, read-out: GI
MCF7 [23] = experiment: Cytotoxicity against human MCF7 cells assessed as reduction in cell growth at 10 uM incubated for 72 hrs by MTT assay relative to control; type: functional; conditions: MCF7, 72 h, read-out: GI; in short: as §2
A-375 [24] = experiment: Cytotoxicity against human A375 cells assessed as reduction in cell growth at 1 uM incubated for 72 hrs by MTT assay relative to control; type: functional; conditions: A-375, 72 h, read-out: GI; in short: as §2
A-431 [25] = experiment: Cytotoxicity against human A431 cells assessed as reduction in cell growth incubated for 72 hrs by MTT assay; type: functional, cell-based; conditions: A-431, 72 h; in short: as §2
A-375 [26] = experiment: Cytotoxicity against human A375 cells assessed as reduction in cell growth at 3 uM incubated for 72 hrs by MTT assay relative to control; type: functional; conditions: A-375, 72 h, read-out: GI; in short: as §2
MCF7 [27] = experiment: Antiproliferative activity against human MCF7 cells assessed as induction of cell death at 100 nM to 3 uM incubated for 48 hrs by propidium iodide based flow cytometry; type: functional
In short: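 MCF7 cells in DMEM with 10% FBS at 37 °C, 5% CO2, 30,000 cells/well in six-well plates, exposed to 100 nM, 300 nM, 1 μM or 3 μM (0.1% DMSO vehicle) for 48 h per legend (72 h per methods note). Harvested, washed in PBS, stained with propidium iodide (5 μg/mL) 20 min at 4 °C, and % dead cells read by flow cytometry against DMSO control.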

A-431 [28] = experiment: Cytotoxicity against human A431 cells assessed as reduction in cell growth at 30 uM incubated for 72 hrs by MTT assay relative to control; type: functional; conditions: A-431, 72 h, read-out: GI
A-375 [29] = experiment: Cytotoxicity against human A375 cells assessed as reduction in cell growth at 10 uM incubated for 72 hrs by MTT assay relative to control; type: functional; conditions: A-375, 72 h, read-out: GI; in short: as §2
A-431 [30] = experiment: Cytotoxicity against human A431 cells assessed as reduction in cell growth at 10 uM incubated for 72 hrs by MTT assay relative to control; type: functional; conditions: A-431, 72 h, read-out: GI; in short: as §2
MCF7 [31] = experiment: Induction of apoptosis in human MCF7 cells assessed as reduction in Bcl2 protein expression at 100 nM to 3 uM incubated for 48 hrs by immunoblot method; type: functional, cell-based; in short: as §1
A-431 [32] = experiment: Cytotoxicity against human A431 cells assessed as reduction in cell growth at 3 uM incubated for 72 hrs by MTT assay relative to control; type: functional; conditions: A-431, 72 h, read-out: GI; in short: as §2
MCF7 [33] = experiment: Cytotoxicity against human MCF7 cells assessed as reduction in cell growth at 3 uM incubated for 72 hrs by MTT assay relative to control; type: functional; conditions: MCF7, 72 h, read-out: GI; in short: as §2

Compound	inhibition of growth at 1 µM (HeLa [2]) [%]	IC50 (MCF7 [5]) [nM]	inhibition of growth at 100 µM (HeLa [7]) [%]	inhibition of growth at 100 µM (MCF7 [8]) [%]	inhibition of growth at 100 µM (A-431 [9]) [%]	IC50 (HeLa [12]) [nM]	inhibition of growth at 1 µM (MCF7 [13]) [%]	IC50 (A-375 [14]) [nM]	inhibition of growth at 1 µM (A-431 [15]) [%]	inhibition of growth at 30 µM (HeLa [16]) [%]	inhibition of growth at 10 µM (HeLa [17]) [%]	inhibition of growth at 100 µM (A-375 [18]) [%]	inhibition of growth at 3 µM (HeLa [19]) [%]	inhibition of growth at 30 µM (MCF7 [20]) [%]	inhibition of growth at 30 µM (A-375 [22]) [%]	inhibition of growth at 10 µM (MCF7 [23]) [%]	inhibition of growth at 1 µM (A-375 [24]) [%]	IC50 (A-431 [25]) [nM]	inhibition of growth at 3 µM (A-375 [26]) [%]	inhibition of growth at 30 µM (A-431 [28]) [%]	further results
N/C(=N\NC(=S)N1CCCC1)c1ccc(F)cn1	62.8	900	85.4	73	85.6	1800	51	860	50.7	81.2	72.7	86.6	77.7	60.6	83.2	54.5	57.9	1000	81.8	83.3	Activity (MCF7 [1]): Dose-dependent effect; Activity (MCF7 [3]): Active; Activity (MCF7 [4]): Dose-dependent effect; inhibition (MCF7 [6]): Dose-dependent effect; Activity (MCF7 [10]): Active; Activity (MCF7 [11]): Dose-dependent effect; Activity (MCF7 [21]): Active; Activity (MCF7 [27]): Dose-dependent effect; inhibition of growth at 10 µM (A-375 [29]): 82.3%; inhibition of growth at 10 µM (A-431 [30]): 78.7%; Activity (MCF7 [31]): Active; inhibition of growth at 3 µM (A-431 [32]): 72.2%; inhibition of growth at 3 µM (MCF7 [33]): 52.6%
Cc1ccnc(/C(N)=N/NC(=S)N2CCOCC2)c1	39.1	> 100000	82.7	12.8	82.8	38500	1.22	1600	33.6	45.2	49.1	90.6	44.7	8.16	87.4	6.86	43.2	6800	66.6	74.6	inhibition of growth at 10 µM (A-375 [29]): 86%; inhibition of growth at 10 µM (A-431 [30]): 62%; inhibition of growth at 3 µM (A-431 [32]): 35.5%; inhibition of growth at 3 µM (MCF7 [33]): 5.07%
